Data taken from ChEMBL document CHEMBL4152384, “Pyrtriazoles, a Novel Class of Store-Operated Calcium Entry Modulators: Discovery, Biological Profiling, and in Vivo Proof-of-Concept Efficacy in Acute Pancreatitis” (J Med Chem, 2018).
pIC50: −log10 of the molar value. Active and inactive are the calls of the source. The calls are words filed in the database; no cut-off is given here.

Tests used:
[1] = molecular target: T1, Stromal interaction molecule 1 & 2/Calcium release-activated calcium channel protein 1 (Mus musculus) (UniProt Q8BWG9+P70302+P83093); assay: (§1) Modulation of STIM1/STIM2/Orai1 in mouse BV2 cells assessed as induction of store-operated calcium entry by measuring residual activity at 10 uM preincubated for 30 mins followed by tBhQ-mediated Ca2+ depletion and Ca2+ re-addition to extracellular solution measured for 600 secs by Fluo-4 AM-based fluorometric assay relative to control; assay type: cell-based
[2] = molecular target: T2, Short transient receptor potential channel 1 & 3/Stromal interaction molecule 1/Calcium release-activated calcium channel protein 1 (Homo sapiens) (UniProt Q96D31+Q13507+Q13586+P48995); assay: as §1, with “TRPC1/TRPC3/STIM1/Orai1” for “STIM1/STIM2/Orai1”, “HEK” for “mouse BV2”; assay type: cell-based
T2 sequence (P48995 whole entry partner): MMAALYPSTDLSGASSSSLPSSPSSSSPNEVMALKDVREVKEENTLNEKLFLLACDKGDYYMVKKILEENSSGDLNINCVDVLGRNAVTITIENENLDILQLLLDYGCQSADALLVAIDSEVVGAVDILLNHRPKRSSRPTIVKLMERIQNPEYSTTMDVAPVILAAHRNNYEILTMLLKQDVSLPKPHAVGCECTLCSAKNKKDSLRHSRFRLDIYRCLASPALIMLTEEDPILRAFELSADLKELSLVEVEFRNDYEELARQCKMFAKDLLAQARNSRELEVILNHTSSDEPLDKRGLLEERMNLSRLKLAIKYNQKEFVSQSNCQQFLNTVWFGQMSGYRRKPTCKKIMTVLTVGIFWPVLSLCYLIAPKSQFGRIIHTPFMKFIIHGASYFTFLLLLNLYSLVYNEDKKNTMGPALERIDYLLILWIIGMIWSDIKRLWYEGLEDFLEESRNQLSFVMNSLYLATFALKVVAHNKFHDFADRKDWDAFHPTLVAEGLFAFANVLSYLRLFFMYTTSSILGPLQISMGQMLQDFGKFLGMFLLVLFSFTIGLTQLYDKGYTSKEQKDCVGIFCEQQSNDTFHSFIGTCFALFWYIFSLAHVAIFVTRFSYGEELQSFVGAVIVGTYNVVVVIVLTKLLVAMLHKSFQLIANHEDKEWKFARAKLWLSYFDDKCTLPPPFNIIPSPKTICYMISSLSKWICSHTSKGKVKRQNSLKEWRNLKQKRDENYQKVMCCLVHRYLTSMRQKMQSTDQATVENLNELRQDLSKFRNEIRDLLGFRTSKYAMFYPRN
T2 sequence (Q13507 whole entry partner): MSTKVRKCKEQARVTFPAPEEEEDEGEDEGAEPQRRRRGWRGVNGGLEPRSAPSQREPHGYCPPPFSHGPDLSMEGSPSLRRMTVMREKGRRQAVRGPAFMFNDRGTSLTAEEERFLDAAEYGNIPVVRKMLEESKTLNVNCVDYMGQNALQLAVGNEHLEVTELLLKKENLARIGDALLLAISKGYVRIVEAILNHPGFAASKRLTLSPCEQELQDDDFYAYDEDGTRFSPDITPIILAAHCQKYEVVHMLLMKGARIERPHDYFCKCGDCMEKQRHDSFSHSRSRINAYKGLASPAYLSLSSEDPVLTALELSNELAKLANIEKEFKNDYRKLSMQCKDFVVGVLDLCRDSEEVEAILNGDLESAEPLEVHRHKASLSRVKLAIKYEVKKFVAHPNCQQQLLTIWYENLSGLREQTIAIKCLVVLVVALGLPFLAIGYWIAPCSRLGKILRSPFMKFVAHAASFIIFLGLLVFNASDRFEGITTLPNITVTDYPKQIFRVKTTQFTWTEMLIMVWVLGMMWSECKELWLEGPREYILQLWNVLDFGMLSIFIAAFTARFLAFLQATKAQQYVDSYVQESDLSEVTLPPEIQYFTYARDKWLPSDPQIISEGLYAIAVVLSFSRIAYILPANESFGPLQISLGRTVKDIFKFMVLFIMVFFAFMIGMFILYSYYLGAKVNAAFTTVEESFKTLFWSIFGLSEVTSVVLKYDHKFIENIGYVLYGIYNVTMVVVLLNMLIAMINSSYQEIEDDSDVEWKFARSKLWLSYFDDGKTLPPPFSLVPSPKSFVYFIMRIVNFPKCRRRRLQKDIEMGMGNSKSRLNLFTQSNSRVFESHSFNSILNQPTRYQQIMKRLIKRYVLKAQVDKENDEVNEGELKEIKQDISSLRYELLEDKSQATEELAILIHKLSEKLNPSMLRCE
T2 sequence (Q13586 23-685 partner limits assumed): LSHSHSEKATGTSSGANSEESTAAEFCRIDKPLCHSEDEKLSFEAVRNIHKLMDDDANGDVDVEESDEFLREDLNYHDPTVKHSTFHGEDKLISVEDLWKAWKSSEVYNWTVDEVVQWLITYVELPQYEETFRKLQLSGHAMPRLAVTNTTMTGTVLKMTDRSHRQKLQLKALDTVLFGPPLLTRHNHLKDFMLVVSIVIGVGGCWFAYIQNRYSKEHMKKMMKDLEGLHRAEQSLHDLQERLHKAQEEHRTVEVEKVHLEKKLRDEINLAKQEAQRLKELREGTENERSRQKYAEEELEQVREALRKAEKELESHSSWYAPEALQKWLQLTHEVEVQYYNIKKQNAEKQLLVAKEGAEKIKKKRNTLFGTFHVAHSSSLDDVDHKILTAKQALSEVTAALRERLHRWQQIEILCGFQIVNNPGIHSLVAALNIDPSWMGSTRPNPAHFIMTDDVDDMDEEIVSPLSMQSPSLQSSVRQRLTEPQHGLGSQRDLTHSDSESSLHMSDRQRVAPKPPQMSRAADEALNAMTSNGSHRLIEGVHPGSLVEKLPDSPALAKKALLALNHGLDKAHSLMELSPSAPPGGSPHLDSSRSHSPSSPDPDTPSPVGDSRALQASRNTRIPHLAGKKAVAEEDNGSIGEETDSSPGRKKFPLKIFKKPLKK
T2 sequence (Q96D31 whole entry): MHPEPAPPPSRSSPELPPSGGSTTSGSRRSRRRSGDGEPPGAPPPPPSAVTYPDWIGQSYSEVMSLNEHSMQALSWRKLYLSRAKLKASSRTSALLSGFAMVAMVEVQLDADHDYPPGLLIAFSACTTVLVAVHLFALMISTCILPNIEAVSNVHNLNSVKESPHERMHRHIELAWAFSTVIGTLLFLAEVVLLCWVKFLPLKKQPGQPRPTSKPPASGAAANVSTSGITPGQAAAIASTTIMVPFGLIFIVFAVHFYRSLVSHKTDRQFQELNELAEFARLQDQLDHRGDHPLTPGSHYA

[3] = tested on: Jurkat; assay: as §1, with “Induction” for “Modulation”, “store-operated calcium entry” for “STIM1/STIM2/Orai1”, “human Jurkat” for “mouse BV2”; assay type: cell-based
[4] = molecular target: Stromal interaction molecule 1 & 2/Calcium release-activated calcium channel protein 1 (Homo sapiens, UniProt Q13586+Q96D31+Q9P246); assay: Inhibition of STIM1/STIM2/Orai1 (unknown origin) expressed in mouse BV2 cells assessed as induction of store-operated calcium entry by measuring residual activity preincubated for 30 mins followed by tBhQ, mediated Ca2+ depletion and re-addition measured for 600 secs by Fluo-4 AM-based fluorometric assay; assay type: cell-based
[5] = molecular target: Short transient receptor potential channel 1 & 3/Stromal interaction molecule 1/Calcium release-activated calcium channel protein 1 (Homo sapiens, UniProt P48995+Q13507+Q13586+Q96D31); assay: as §1, with “TRPC1/TRPC3/STIM1/Orai1” for “STIM1/STIM2/Orai1”, “HEK” for “mouse BV2”, “activity” for “activity at 10 uM”; assay type: cell-based
[6] = as §1, with “Induction” for “Modulation”, “store-operated calcium entry” for “STIM1/STIM2/Orai1”, “human Jurkat” for “mouse BV2”, “activity” for “activity at 10 uM”; assay type: cell-based
[7] = Cytotoxicity against HEK cells assessed as cell viability at 10 uM by MTT assay relative to control; assay type: cell-based; settings: human, read-out: Activity
How it was run: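 Hek cells treated 24 h with compound at 10 μM; viability determined by MTT assay.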

[8] = molecular target: T3, ORAI1/STIM1 (Homo sapiens) (UniProt Q96D31+Q13586); assay: Inhibition of Orai1/STIM1 (unknown origin) expressed in HEK cells assessed as reduction in store-operated calcium currents at 10 uM by patch clamp assay relative to control; assay type: cell-based
T3 sequence (Q13586 23-685 partner limits assumed): as the sequence (Q13586 23-685 partner limits assumed) above
T3 sequence (Q96D31 whole entry): as the sequence (Q96D31 whole entry) above
How it was run: (§2)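 Whole-cell ISOC recorded in Hek cells stably overexpressing Orai1 and transiently expressing STIM1; internal solution strongly buffered with 20 mM BAPTA; compound at 10 μM versus untreated control.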

[9] = molecular target: Transient receptor potential cation channel subfamily V member 1 (Homo sapiens) (UniProt Q8NER1); assay: Antagonist activity at TRPV1 (unknown origin) expressed in HEK cells assessed as inhibition of capsaicin-induced calcium increase at 10 uM by fura-2-based assay; assay type: cell-based
Transient receptor potential cation channel subfamily V member 1 (Homo sapiens), sequence (Q8NER1 whole entry): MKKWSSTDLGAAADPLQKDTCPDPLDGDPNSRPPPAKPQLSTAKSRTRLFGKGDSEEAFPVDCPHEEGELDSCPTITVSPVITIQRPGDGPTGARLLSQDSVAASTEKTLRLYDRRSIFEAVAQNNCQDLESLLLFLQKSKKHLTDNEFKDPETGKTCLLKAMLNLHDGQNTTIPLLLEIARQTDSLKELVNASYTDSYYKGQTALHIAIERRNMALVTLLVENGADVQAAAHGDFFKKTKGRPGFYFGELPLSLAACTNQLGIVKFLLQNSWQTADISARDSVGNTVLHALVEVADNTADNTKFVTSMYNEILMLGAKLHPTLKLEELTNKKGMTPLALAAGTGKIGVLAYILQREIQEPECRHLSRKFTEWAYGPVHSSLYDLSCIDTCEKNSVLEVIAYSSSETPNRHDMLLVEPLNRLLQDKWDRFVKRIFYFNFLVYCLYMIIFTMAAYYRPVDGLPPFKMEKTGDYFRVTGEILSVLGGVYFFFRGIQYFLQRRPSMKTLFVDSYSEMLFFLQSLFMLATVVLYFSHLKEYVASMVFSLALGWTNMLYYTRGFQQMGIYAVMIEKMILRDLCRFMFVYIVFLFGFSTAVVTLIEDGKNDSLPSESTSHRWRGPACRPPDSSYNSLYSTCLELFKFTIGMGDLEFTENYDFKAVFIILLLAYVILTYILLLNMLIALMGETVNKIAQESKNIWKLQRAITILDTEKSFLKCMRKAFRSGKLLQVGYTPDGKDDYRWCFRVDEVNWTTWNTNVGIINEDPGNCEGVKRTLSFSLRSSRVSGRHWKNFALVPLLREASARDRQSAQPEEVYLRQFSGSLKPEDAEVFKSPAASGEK
How it was run: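 TRPV1-overexpressing Hek cells; calcium rise evoked by capsaicin (100 nM), test compounds at 10 μM; peak amplitude read out; mean ± SEM of 600 cells from 30 plates on four separate experimental days.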

[10] = molecular target: Transient receptor potential cation channel subfamily M member 8 (Homo sapiens) (UniProt Q7Z2W7); assay: Antagonist activity at TRPM8 (unknown origin) expressed in HEK cells assessed as inhibition of menthol -mediated calcium increase at 10 uM by fura-2-based assay; assay type: cell-based
Transient receptor potential cation channel subfamily M member 8 (Homo sapiens), sequence (Q7Z2W7 whole entry, looked up): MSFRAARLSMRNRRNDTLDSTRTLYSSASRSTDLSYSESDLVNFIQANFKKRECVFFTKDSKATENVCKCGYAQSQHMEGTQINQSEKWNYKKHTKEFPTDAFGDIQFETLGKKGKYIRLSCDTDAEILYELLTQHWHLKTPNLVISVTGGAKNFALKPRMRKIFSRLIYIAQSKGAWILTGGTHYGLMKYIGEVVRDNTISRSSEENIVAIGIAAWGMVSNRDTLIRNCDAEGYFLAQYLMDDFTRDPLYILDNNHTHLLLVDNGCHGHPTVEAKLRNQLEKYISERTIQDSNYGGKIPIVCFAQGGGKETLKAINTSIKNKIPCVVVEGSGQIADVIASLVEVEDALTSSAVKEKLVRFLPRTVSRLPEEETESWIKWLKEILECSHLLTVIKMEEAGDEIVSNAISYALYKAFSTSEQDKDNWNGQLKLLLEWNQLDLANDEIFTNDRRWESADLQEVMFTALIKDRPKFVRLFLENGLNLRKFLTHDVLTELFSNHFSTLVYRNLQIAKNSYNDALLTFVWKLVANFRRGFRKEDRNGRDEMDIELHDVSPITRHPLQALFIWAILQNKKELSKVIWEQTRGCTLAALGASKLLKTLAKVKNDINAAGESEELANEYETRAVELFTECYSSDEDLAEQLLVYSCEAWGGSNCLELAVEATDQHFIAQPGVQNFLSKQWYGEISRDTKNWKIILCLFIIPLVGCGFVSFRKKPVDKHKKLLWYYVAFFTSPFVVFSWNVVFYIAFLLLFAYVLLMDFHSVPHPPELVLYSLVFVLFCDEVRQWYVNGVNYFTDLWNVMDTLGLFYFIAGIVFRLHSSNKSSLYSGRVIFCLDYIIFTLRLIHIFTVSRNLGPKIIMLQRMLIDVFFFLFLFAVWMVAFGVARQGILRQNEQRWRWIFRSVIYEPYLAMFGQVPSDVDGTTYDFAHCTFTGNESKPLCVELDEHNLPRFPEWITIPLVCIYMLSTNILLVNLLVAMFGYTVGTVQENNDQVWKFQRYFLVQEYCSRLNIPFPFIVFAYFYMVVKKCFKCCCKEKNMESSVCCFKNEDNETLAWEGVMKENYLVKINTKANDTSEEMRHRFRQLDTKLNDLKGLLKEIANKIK
How it was run: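 TRPM8-overexpressing Hek cells; calcium rise evoked by menthol (100 μM), test compounds at 10 μM; peak amplitude read out; mean ± SEM of 600 cells from 30 plates on four separate experimental days.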

[11] = Metabolic stability in CD1 mouse plasma assessed as residual compound level at 50 uM after 30 mins by LC-UV analysis; assay type: ADME, cell-free; settings: read-out: Stability
How it was run: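 Compounds incubated in mouse plasma for 30 min; percentage of residual substrate determined.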

[12] = molecular target: T1, Stromal interaction molecule 1 & 2/Calcium release-activated calcium channel protein 1 (Mus musculus); assay: as §1, with “100” for “10”; assay type: cell-based
[13] = molecular target: T2, Short transient receptor potential channel 1 & 3/Stromal interaction molecule 1/Calcium release-activated calcium channel protein 1 (Homo sapiens); assay: as §1, with “TRPC1/TRPC3/STIM1/Orai1” for “STIM1/STIM2/Orai1”, “HEK” for “mouse BV2”, “100” for “10”; assay type: cell-based
[14] = tested on: Jurkat; assay: as §1, with “Induction” for “Modulation”, “store-operated calcium entry” for “STIM1/STIM2/Orai1”, “human Jurkat” for “mouse BV2”, “100” for “10”; assay type: cell-based
[15] = Drug metabolism in CD1 mouse liver microsomes assessed as 1-(4-(4-(3-Carboxyphenyl)-1H-1,2,3-triazol-1-yl)phenyl)-5-(trifluoromethyl)-1H-pyrazole-4-carboxylic Acid metabolite formation at 50 uM after 60 mins by mass spectroscopic analysis; assay type: ADME, microsome
[16] = tested on: voltage-gated calcium channel (Mus musculus); assay: Antagonist activity at voltage-gated calcium channels in C57/BL6 mouse cerebellar granule cells assessed as inhibition of KCl-induced voltage dependent calcium entry at 10 uM by fura-2-based assay
[17] = tested on: voltage-gated calcium channel (Mus musculus); assay: as above; remark: listed apart in the source
[18] = Drug level in CD1 mouse liver microsomes treated with 3-(1-(4-(4-((Pentan-2-yloxy)carbonyl)-5-(trifluoromethyl)-1H-pyrazol-1-yl)-phenyl)-1H-1,2,3-triazol-4-yl)benzoic acid at 50 uM after 60 mind by mass spectroscopic analysis; assay type: ADME, microsome
[19] = species on record: Homo sapiens; assay: Modulation of Orai1/STIM1 (unknown origin) expressed in HEK cells assessed as potentiation of store-operated calcium currents by measuring reduction in time constant of channel activation in presence of 20 mM BAPTA and 150 nM Ca2+ containing internal solution by patch clamp assay relative to control; assay type: cell-based
[20] = molecular target: T2, Short transient receptor potential channel 1 & 3/Stromal interaction molecule 1/Calcium release-activated calcium channel protein 1 (Homo sapiens); assay: (§3) Modulation of TRPC1/TRPC3/STIM1/Orai1 in HEK cells assessed as induction of store-operated calcium entry by measuring increase in AUC of calcium entry at 0.3 to 10 uM preincubated for 30 mins followed by tBhQ-mediated Ca2+ depletion and Ca2+ re-addition to extracellular solution measured for 600 secs by Fluo-4 AM-based fluorometric assay relative to control; assay type: cell-based
[21] = molecular target: T2, Short transient receptor potential channel 1 & 3/Stromal interaction molecule 1/Calcium release-activated calcium channel protein 1 (Homo sapiens); assay: as §3, with “peak amplitude” for “AUC of calcium entry”; assay type: cell-based
[22] = molecular target: T2, Short transient receptor potential channel 1 & 3/Stromal interaction molecule 1/Calcium release-activated calcium channel protein 1 (Homo sapiens); assay: as §3, with “slope” for “AUC of calcium entry”; assay type: cell-based
[23] = molecular target: T1, Stromal interaction molecule 1 & 2/Calcium release-activated calcium channel protein 1 (Mus musculus); assay: (§4) Modulation of STIM1/STIM2/Orai1 in mouse BV2 cells assessed as induction of store-operated calcium entry by measuring increase in AUC of calcium entry at 0.3 to 10 uM preincubated for 30 mins followed by tBhQ-mediated Ca2+ depletion and Ca2+ re-addition to extracellular solution measured for 600 secs by Fluo-4 AM-based fluorometric assay relative to control; assay type: cell-based
[24] = molecular target: T1, Stromal interaction molecule 1 & 2/Calcium release-activated calcium channel protein 1 (Mus musculus); assay: as §4, with “peak amplitude” for “AUC of calcium entry”; assay type: cell-based
[25] = molecular target: T1, Stromal interaction molecule 1 & 2/Calcium release-activated calcium channel protein 1 (Mus musculus); assay: as §4, with “slope” for “AUC of calcium entry”; assay type: cell-based
[26] = tested on: Jurkat; assay: as §3, with “Induction” for “Modulation”, “store-operated calcium entry” for “TRPC1/TRPC3/STIM1/Orai1”, “human Jurkat” for “HEK”, “peak amplitude” for “AUC of calcium entry”; assay type: cell-based
[27] = tested on: Jurkat; assay: as §3, with “Induction” for “Modulation”, “store-operated calcium entry” for “TRPC1/TRPC3/STIM1/Orai1”, “human Jurkat” for “HEK”; assay type: cell-based
[28] = tested on: Jurkat; assay: as §3, with “Induction” for “Modulation”, “store-operated calcium entry” for “TRPC1/TRPC3/STIM1/Orai1”, “human Jurkat” for “HEK”, “slope” for “AUC of calcium entry”; assay type: cell-based
[29] = molecular target: T3, ORAI1/STIM1 (Homo sapiens); assay: Modulation of Orai1/STIM1 (unknown origin) expressed in HEK cells assessed as potentiation of store-operated calcium currents in presence of 20 mM BAPTA by patch clamp assay relative to control; assay type: cell-based; how it was run: as §2
[30] = molecular target: T3, ORAI1/STIM1 (Homo sapiens); assay: Modulation of Orai1/STIM1 (unknown origin) expressed in HEK cells assessed as potentiation of store-operated calcium currents in presence of 20 mM BAPTA and 150 nM Ca2+ containing internal solution by patch clamp assay relative to control; assay type: cell-based
[31] = molecular target: T2, Short transient receptor potential channel 1 & 3/Stromal interaction molecule 1/Calcium release-activated calcium channel protein 1 (Homo sapiens); assay: as §1, with “TRPC1/TRPC3/STIM1/Orai1” for “STIM1/STIM2/Orai1”, “HEK” for “mouse BV2”, “uM in presence of shTRPC1” for “uM”; assay type: cell-based
[32] = molecular target: Calcium release-activated calcium channel protein 1 (Mus musculus) (UniProt Q8BWG9); assay: as §1, with “Orai1” for “STIM1/STIM2/Orai1”, “Stim1-/1 and Stim2-/- MEF” for “mouse BV2”; assay type: cell-based
Calcium release-activated calcium channel protein 1 (Mus musculus), sequence (Q8BWG9 whole entry): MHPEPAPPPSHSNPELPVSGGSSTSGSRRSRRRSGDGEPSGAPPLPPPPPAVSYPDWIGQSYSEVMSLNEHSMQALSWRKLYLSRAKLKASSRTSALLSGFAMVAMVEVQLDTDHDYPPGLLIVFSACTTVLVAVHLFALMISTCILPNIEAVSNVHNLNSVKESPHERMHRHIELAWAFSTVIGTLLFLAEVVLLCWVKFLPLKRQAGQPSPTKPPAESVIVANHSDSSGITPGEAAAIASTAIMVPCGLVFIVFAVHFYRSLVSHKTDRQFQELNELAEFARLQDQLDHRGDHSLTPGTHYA

[33] = molecular target: T1, Stromal interaction molecule 1 & 2/Calcium release-activated calcium channel protein 1 (Mus musculus); assay: as §1, with “entry” for “entry by measuring residual activity”, “800” for “600”; assay type: cell-based
How it was run: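 Microplate Fluo-4 assay in mouse microglial BV-2 cells. Stores emptied with tBhQ (50 μM) in presence of compound (10 μM); extracellular Ca2+ re-added after 600 s and intracellular Ca2+ read fluorimetrically; SOCE expressed versus control.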

[34] = molecular target: T2, Short transient receptor potential channel 1 & 3/Stromal interaction molecule 1/Calcium release-activated calcium channel protein 1 (Homo sapiens); assay: as §3, with “entry” for “entry by measuring increase in AUC of calcium entry”, “at” for “at 0.3 to”, “800” for “600”; assay type: cell-based
[35] = tested on: Jurkat; assay: Induction of store-operated calcium entry in human Jurkat cells assessed as induction of store-operated calcium entry at 10 uM preincubated for 30 mins followed by tBhQ-mediated Ca2+ depletion and Ca2+ re-addition to extracellular solution measured for 800 secs by Fluo-4 AM-based fluorometric assay relative to control; assay type: cell-based

Compound: CCOC(=O)c1cnn(-c2ccc(-n3cc(-c4cccc(C(=O)O)c4)nn3)cc2)c1C(F)(F)F
- Activity [1]: 54.7%
- Activity [2]: 12.8%
- Activity [3]: 12.8%
- pIC50 [4]: 5.31
- pIC50 [5]: 6.22
- pIC50 [6]: 6.22
- viability at 10 µM [7]: 84%
- inhibition [8]: 40%
- inhibition [9]: Active
- inhibition [10]: inactive
- remaining at 0.5 h, 50 µM [11]: 0%
- residual activity [12]: < 100%
- residual activity [13]: < 100%
- residual activity [14]: < 100%
- Drug metabolism [15]: Metabolite_Notdetected
- inhibition [16]: inactive
- inhibition [17]: inactive

Compound: CCCC(C)OC(=O)c1cnn(-c2ccc(-n3cc(-c4cccc(C(=O)O[C@@H]5O[C@H](C(=O)O)[C@@H](O)[C@H](O)[C@H]5O)c4)nn3)cc2)c1C(F)(F)F (some centres not stated)
- Drug uptake [18]: Active

Compound: O=C(O)c1ccc(-c2cn(-c3ccc(-n4nc(C(F)(F)F)cc4C(F)(F)F)cc3)nn2)cc1
- Activity [1]: 198%
- Activity [2]: 213%
- Activity [3]: 236%
- Activity [19]: Active
- inhibition [9]: inactive
- inhibition [10]: inactive
- Activity [20]: Active
- Activity [21]: Active
- Activity [22]: Active
- Activity [23]: Active
- Activity [24]: Active
- Activity [25]: Active
- Activity [26]: Active
- Activity [27]: Active
- Activity [28]: Active
- Activity [29]: Active
- Activity [30]: inactive
- Activity [31]: Active
- Activity [32]: Active
- Activity [33]: Active
- Activity [34]: Active
- Activity [35]: Active
- inhibition [16]: inactive
- inhibition [17]: inactive
